Source: PubChem
Most compounds without a hit are left out; they make up all but 2.2% or so of the library.
FXIIa inh: inhibitors of human coagulation factor XIIa. purified FXIIa, Boc-QGR-AMC fluorogenic substrate, 2 h. inhibition, % at 5 µM. P00748. 220,000 compounds, 0.3% hits. AID 800; in the data active means inhibition above about 40%;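 further: 0% = enzyme with no compound and 100% = blank without enzyme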
FXIa inh: factor XIa (human) inhibition. purified FXIa, Boc-Glu-Ala-Arg-AMC fluorogenic substrate. inhibition, % at 5 µM. 220,000 compounds, 0.14% hits. P03951;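 active means inhibition of at least 40%; inactive means inhibition below 40%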;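 further: fluorescence of freed AMC excited at 355 nm; 0% = enzyme without compound and 100% = no enzyme blank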
Target sequence (P03951 19-387 limits assumed): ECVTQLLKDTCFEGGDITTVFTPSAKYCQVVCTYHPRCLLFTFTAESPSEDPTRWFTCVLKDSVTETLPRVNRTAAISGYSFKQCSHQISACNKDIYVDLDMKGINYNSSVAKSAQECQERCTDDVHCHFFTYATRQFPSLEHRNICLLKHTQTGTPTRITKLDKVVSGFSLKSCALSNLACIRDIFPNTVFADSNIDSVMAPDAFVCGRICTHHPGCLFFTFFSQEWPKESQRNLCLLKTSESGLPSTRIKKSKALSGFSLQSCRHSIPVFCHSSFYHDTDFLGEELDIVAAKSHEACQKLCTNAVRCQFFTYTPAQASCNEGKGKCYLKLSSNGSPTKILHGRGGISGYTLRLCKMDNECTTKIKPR
Target sequence (P03951 388-625 limits assumed): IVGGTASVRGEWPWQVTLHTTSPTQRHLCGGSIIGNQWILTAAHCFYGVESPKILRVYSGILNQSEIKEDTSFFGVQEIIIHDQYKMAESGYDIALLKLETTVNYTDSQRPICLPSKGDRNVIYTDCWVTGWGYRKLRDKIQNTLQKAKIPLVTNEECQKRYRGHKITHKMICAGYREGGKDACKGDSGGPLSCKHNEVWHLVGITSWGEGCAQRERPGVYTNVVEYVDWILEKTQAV
Wee1 stabilizer: blocks degradation of human Wee1 kinase | P30291 | HeLa Luc-Wee1K328M stability, luciferase luminescence; 100% = proteasome inhibitor MG132 effect | reporter increase, % at 5 µM | 220,000 compounds, 1.2% hits | AID 1321;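 active means activation above the mean of all tested compounds plus 3 SD, set per screening run, cut at about 8.8% in these data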;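 further: cells exposed to compound for 20 h before luminescence read; 0% = DMSO alone and 100% = MG132 at 30 µM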
KLK5 inh: blocks human kallikrein 5 protease activity. recombinant hK5, fluorogenic AMC substrate cleavage. inhibition, % at 5 µM. 210,000 compounds, 0.59% hits. Q9Y337. AID 873;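 active means inhibition of 40% or more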;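 further: 0% = enzyme controls without compound and 100% = no-enzyme blanks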
thrombin 1536: blocks human thrombin protease activity | P00734 | alpha-thrombin, Boc-VPR-AMC fluorogenic substrate cleavage | inhibition, % at 5 µM | 220,000 compounds, 0.26% hits;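 active means inhibition at or above 40%; inactive means inhibition below 40%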;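 further: 0% = enzyme with no compound and 100% = wells without enzyme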
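Material: human alpha-thrombin protein; Also added: Boc-VPR-AMC substrate, 15 µM final; Timing: enzyme reaction carried out at room temperature; Signal: fluorescence, ex 355 nm, em 460 nm; Measure: % inhibition of thrombin; Controls: enzyme without compound as high, wells lacking enzyme as low.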
* hit, by the source's call; / = not tested or not shown.

SMILES | FXIIa inh | FXIa inh | Wee1 stabilizer | KLK5 inh | thrombin 1536
O=S(=O)(Cc1ccco1)Cc1nc(-c2ccc(Cl)cc2)cs1 | 15.1 | 2.3 | -1.1 | -3.8 | -3.1
O=C(CNc1c(Br)cc(Br)cc1Br)NN=C1CCCCC1 | 13.7 | 6.0 | -2.6 | -10.4 | -3.0
CC(C)CNC(=S)NC(=O)c1ccc(F)cc1 | 8.6 | 5.8 | 9.1* | -11.3 | -10.1
O=c1[nH]c2cc3c(cc2cc1CN(Cc1nnnn1CC1CCCO1)C1CCCCC1)OCO3 (stereo not given) | -10.9 | -4.9 | -0.6 | 54.1* | 2.6
CC(=O)N1CCN(c2ccc([N+](=O)[O-])cc2)CC1 | 14.2 | 11.7 | -4.3 | -3.5 | -9.8
O=C(NCCCN1CCCC1=O)c1cc(-c2ccc3c(c2)OCO3)nc2ccccc12 | -7.1 | -5.6 | 2.2 | -22.2 | -3.2
O=C(COc1ccccc1)Nc1ccc(CN2CCCCC2)cc1 | 7.6 | -0.6 | -1.5 | 0.8 | 5.7
O=C(Nc1ccc(Cl)cc1)OCc1cn(-c2ccc(Cl)cc2)nn1 | -3.9 | -1.1 | -1.0 | 3.3 | -0.7
O=C1CC(c2cccs2)Cc2nc(NC(=O)C3CC3)ncc21 (stereo not given) | 2.7 | -8.5 | 4.4 | 19.6 | -6.8
Cc1cc(OCC(=O)Nc2ccc(CN3CCCCC3)cc2)ccc1Cl | 21.2 | 28.9 | -0.9 | 42.4* | 16.3
Cc1ccc2c(c1)CC1(CN2C)C(=O)OC2(CCCCC2)OC1=O | 14.4 | 15.0 | -1.1 | -20.2 | 60.9*
COc1ccccc1-c1nc2cc3ccccc3cc2nc1-c1ccccc1 | -3.1 | -11.0 | -0.3 | -13.0 | -6.7
COc1ccc2nc(SCC(=O)c3ccco3)[nH]c2c1 | 2.2 | -9.9 | 9.1* | 6.8 | 0.7
CC(C)Sc1nc(SCC(=O)NCc2ccco2)c2c3c(sc2n1)COC(C)(C)C3 | 13.7 | 6.5 | 9.8* | 55.0* | 31.8
O=C1Cc2ccccc2C(c2ccccc2)N1 (stereo not given) | 13.7 | 4.5 | 1.8 | -14.3 | -3.0
O=[N+]([O-])c1cccc(-c2cc3cccc[n+]3cc2-c2cccc([N+](=O)[O-])c2)c1 | 15.5 | 8.6 | 1.7 | 45.5* | 31.8
COc1ccccc1NC(=O)c1csc2c1CCCC2 | 1.8 | 1.1 | -0.1 | 63.1* | 2.9
O=C(Nc1ccc(Oc2nnc(-c3ccccc3)c3ccccc23)cc1)c1ccccc1 | 6.6 | 1.4 | -2.0 | -5.6 | -0.1
COc1cc(C)c(S(=O)(=O)NCc2cccs2)cc1C | 108.3* | 8.0 | -2.4 | 27.2 | 30.3
CCCCCc1nc2c(=O)[nH]c3ccccc3c2o1 | 4.5 | -6.1 | 0.4 | 4.1 | -4.3
CC(Oc1ccc2ccc(=O)oc2c1)C(=O)c1ccccc1 (stereo not given) | 7.5 | 6.9 | -1.9 | -8.8 | -5.5
NNc1nc(-c2ccccc2)nc2sc3c(c12)CCCC3 | 2.4 | -3.2 | 1.2 | -3.1 | -5.9
COc1ccc(CNC(=O)Nc2cccs2)cc1OC | 14.5 | 6.7 | 0.4 | -34.8 | -0.6
Cc1ccc(OCc2n[nH]c(=S)n2N)cc1C | 8.6 | -1.9 | -0.7 | 1.3 | 101.1*
O=C(NN1CCOCC1)c1cc(-c2ccc(Br)cc2)nc2ccccc12 | 2.1 | -6.9 | 3.1 | -57.5 | -4.4
SMILES | FXIIa inh | FXIa inh | Wee1 stabilizer | KLK5 inh | thrombin 1536
CCCC1C(C#N)=C(N)Oc2cc(C)n(C)c(=O)c21 (stereo not given) | -1.0 | -6.4 | -1.1 | -2.9 | -7.6
CCCC(=O)N1CCN(c2ccc(NC(=O)C(C)(C)C)cc2Cl)CC1 | 5.4 | 2.1 | -0.9 | 19.2 | -0.2
O=C(Cn1cnc2cc([N+](=O)[O-])ccc2c1=O)Nc1ccccc1-c1ccccc1 | 6.2 | 12.8 | 2.5 | 4.3 | 0.8
O=C(CSc1nc(-c2ccccc2)nn1C(=O)c1ccccc1)Nc1cccc([N+](=O)[O-])c1 | 10.7 | -1.9 | -0.5 | 15.6 | 57.1*
CCCOc1ccc(OCCNC2CCCC2)cc1 | 9.1 | 38.3 | 0.2 | 74.3* | 23.2
CC(C)n1c(O)c(N=NC(=O)Cn2ccc(C(F)(F)F)n2)c2ccccc21 | 3.8 | -5.1 | -0.1 | 17.0 | 2.2
Cc1ccc(C(=O)Nc2ccon2)cc1S(=O)(=O)N1CCCCCC1 | 0.1 | 1.1 | 0.6 | -1.9 | -20.5
O=C(Nc1nc(COc2ccccc2)cs1)C1CCC1 | 8.5 | -3.1 | 9.3* | -9.7 | -1.1
FC(F)(F)c1nc2ccccc2n2c(-c3c(Cl)cccc3Cl)nnc12 | 12.2 | 8.5 | -2.4 | -9.2 | 3.7
O=C(N/N=C\c1cccc([N+](=O)[O-])c1O)C1COc2ccccc2O1 (stereo not given) | 0.5 | 5.3 | 0.2 | 54.9* | 15.6
